Laboratory results from ChEMBL document CHEMBL4402612, “Heterodimeric Analogues of the Potent Y1R Antagonist 1229U91, Lacking One of the Pharmacophoric C-Terminal Structures, Retain Potent Y1R Affinity and Show Improved Selectivity over Y4R” (J Med Chem, 2020).
Positions of bridges follow the written chain, without caps; N, C: chain ends. Non-standard residues stand in square brackets, D forms with d. Residues, ends and D or L forms follow the SMILES beside them. Chains are numbered I, II in the order given. Orn = NCCC[C@H](N)C(=O)O; Dab = NCC[C@H](N)C(=O)O; Dap = NC[C@H](N)C(=O)O

Experiments:
[1] = target: T1, Neuropeptide Y receptor type 4 (Homo sapiens, UniProt P50391); experiment: Agonist activity at Y4R in human HEK293T cells assessed as increase in beta-arrestin recruitment incubated for 60 mins by Hoechst 33342 dye based fluorescence analysis
T1 sequence (P50391 whole entry): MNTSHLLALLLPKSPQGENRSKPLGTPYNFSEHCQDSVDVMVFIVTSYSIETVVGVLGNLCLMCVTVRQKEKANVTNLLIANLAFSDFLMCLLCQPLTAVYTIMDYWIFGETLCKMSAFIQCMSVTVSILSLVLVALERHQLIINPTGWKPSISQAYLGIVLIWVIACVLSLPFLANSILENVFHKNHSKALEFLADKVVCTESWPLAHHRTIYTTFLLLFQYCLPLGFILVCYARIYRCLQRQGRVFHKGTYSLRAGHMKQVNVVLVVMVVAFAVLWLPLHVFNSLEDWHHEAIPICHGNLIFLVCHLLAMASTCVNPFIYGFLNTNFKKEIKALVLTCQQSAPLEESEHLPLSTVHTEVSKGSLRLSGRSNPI

[2] = target: T1, Neuropeptide Y receptor type 4; experiment: Displacement of (sCy5)-[Lys2 Arg4]-BVD15 from GFP-tagged Y4R in human HEK293T cells assessed as inhibitory constant incubated for 5 mins followed by (sCy5)-[Lys2 Arg4]-BVD15 addition and measured after 30 mins by fluorescence based assay; assay type: cell-based
How it was run: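 Competitors (10^-10–10^-6 M) added in HBSS/0.1% BSA with H33342 for 5 min, then 100 nM final (sCy5)-[Lys²Arg⁴]-BVD15 for 30 min at 37 °C. Washed and imaged confocally; granule counts per cell. Non-specific binding with 100 nM PP.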

[3] = target: T2, Neuropeptide Y receptor type 1 (Homo sapiens, UniProt P25929); experiment: Displacement of (sCy5)-[Lys2 Arg4]-BVD15 from GFP-tagged Y1R in human HEK293T cells assessed as inhibitory constant incubated for 5 mins followed by (sCy5)-[Lys2 Arg4]-BVD15 addition and measured after 30 mins by fluorescence based assay; assay type: cell-based
T2 sequence (P25929 whole entry): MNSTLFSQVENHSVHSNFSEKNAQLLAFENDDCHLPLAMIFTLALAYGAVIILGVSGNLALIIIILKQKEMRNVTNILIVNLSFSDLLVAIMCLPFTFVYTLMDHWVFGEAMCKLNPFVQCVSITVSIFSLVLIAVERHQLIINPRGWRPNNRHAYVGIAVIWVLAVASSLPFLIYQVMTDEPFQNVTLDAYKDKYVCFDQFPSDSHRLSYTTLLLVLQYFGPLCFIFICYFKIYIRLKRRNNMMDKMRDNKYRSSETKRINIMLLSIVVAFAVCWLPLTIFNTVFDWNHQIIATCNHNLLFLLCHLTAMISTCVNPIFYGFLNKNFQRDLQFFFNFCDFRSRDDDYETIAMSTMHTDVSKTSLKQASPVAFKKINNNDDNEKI

[4] = target: T1, Neuropeptide Y receptor type 4; experiment: Agonist activity at Y4R in human HEK293T cells assessed as increase in beta-arrestin recruitment incubated for 60 mins by Hoechst 33342 dye based fluorescence analysis relative to pancreatic polypeptide
Homo sapiens = species on record: Homo sapiens; experiment: Selectivity index, ratio of Ki of GFP-tagged Y4R in human HEK293T cells to Ki GFP-tagged Y1R in human HEK293T cells; assay type: cell-based
How it was run: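 Ratio of mean Ki values, Y4/Y1, from whole-cell competition binding in tetracycline-induced 293TR Y1-GFP or Y4-GFP cells. Tracer was 100 nM (sCy5)-[Lys²Arg⁴]-BVD15, added after 5 min competitor preincubation, then 30 min at 37 °C, with imaging read-out.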

Row | Structure (SMILES) | EC50 [1] | Ki [2] | Ki [3] | Rmax [4] | Ratio Ki (Homo sapiens)
1 | CC[C@H](C)[C@H](N)C(=O)N[C@H]1CCC(=O)NCCCC[C@@H](C(=O)N[C@@H](Cc2ccc(O)cc2)C(=O)N[C@@H](CCCNC(=N)N)C(=O)N[C@@H](CC(C)C)C(=O)N[C@@H](CCCNC(=N)N)C(=O)N[C@@H](Cc2ccc(O)cc2)C(N)=O)NC(=O)[C@@H]2CCCN2C(=O)[C@@H](NC(=O)[C@@H](N)[C@@H](C)CC)CCC(=O)NCCCC[C@@H](C(=O)N[C@@H](Cc2ccc(O)cc2)C(=O)N[C@@H](CCCNC(=N)N)C(=O)N[C@@H](CC(C)C)C(=O)N[C@@H](CCCNC(=N)N)C(=O)N[C@@H](Cc2ccc(O)cc2)C(N)=O)NC(=O)[C@@H]2CCCN2C1=O (I: H-IEPKYRLRY-NH2 / II: H-IEPKYRLRY-NH2; amide I:2-II:4, I:4-II:2) | 23.4 nM | 158 nM | 25.1 nM | 56.4% | 6.3
2 | CC[C@H](C)[C@H](N)C(=O)N[C@H]1CCC(=O)NCC[C@@H](C(=O)N[C@@H](Cc2ccc(O)cc2)C(=O)N[C@@H](CCCNC(=N)N)C(=O)N[C@@H](CC(C)C)C(=O)N[C@@H](CCCNC(=N)N)C(=O)N[C@@H](Cc2ccc(O)cc2)C(N)=O)NC(=O)[C@@H]2CCCN2C(=O)[C@@H](NC(=O)[C@@H](N)[C@@H](C)CC)CCC(=O)NCC[C@@H](C(=O)N[C@@H](Cc2ccc(O)cc2)C(=O)N[C@@H](CCCNC(=N)N)C(=O)N[C@@H](CC(C)C)C(=O)N[C@@H](CCCNC(=N)N)C(=O)N[C@@H](Cc2ccc(O)cc2)C(N)=O)NC(=O)[C@@H]2CCCN2C1=O (I: H-IEP[Dab]YRLRY-NH2 / II: H-IEP[Dab]YRLRY-NH2; amide I:2-II:4, I:4-II:2) | 30.2 nM | 155 nM | 8.13 nM | 43.8% | 19
3 | CC[C@H](C)[C@H](N)C(=O)N[C@H]1CCC(=O)NC[C@@H](C(=O)N[C@@H](Cc2ccc(O)cc2)C(=O)N[C@@H](CCCNC(=N)N)C(=O)N[C@@H](CC(C)C)C(=O)N[C@@H](CCCNC(=N)N)C(=O)N[C@@H](Cc2ccc(O)cc2)C(N)=O)NC(=O)[C@@H]2CCCN2C(=O)[C@@H](NC(=O)[C@@H](N)[C@@H](C)CC)CCC(=O)NC[C@@H](C(=O)N[C@@H](C)C(=O)N[C@@H](CCCNC(=N)N)C(=O)N[C@@H](CC(C)C)C(=O)N[C@@H](CCCNC(=N)N)C(=O)N[C@@H](Cc2ccc(O)cc2)C(N)=O)NC(=O)[C@@H]2CCCN2C1=O (I: H-IEP[Dap]ARLRY-NH2 / II: H-IEP[Dap]YRLRY-NH2; amide I:2-II:4, I:4-II:2) | 37.2 nM | 631 nM | 2.34 nM | 52.3% | 269
4 | CC[C@H](C)[C@H](N)C(=O)N[C@H]1CCC(=O)NC[C@@H](C(=O)N[C@@H](Cc2ccc(O)cc2)C(=O)N[C@@H](CCCNC(=N)N)C(=O)N[C@@H](CC(C)C)C(=O)N[C@@H](C)C(=O)N[C@@H](Cc2ccc(O)cc2)C(N)=O)NC(=O)[C@@H]2CCCN2C(=O)[C@@H](NC(=O)[C@@H](N)[C@@H](C)CC)CCC(=O)NC[C@@H](C(=O)N[C@@H](Cc2ccc(O)cc2)C(=O)N[C@@H](C)C(=O)N[C@@H](CC(C)C)C(=O)N[C@@H](CCCNC(=N)N)C(=O)N[C@@H](Cc2ccc(O)cc2)C(N)=O)NC(=O)[C@@H]2CCCN2C1=O (I: H-IEP[Dap]YALRY-NH2 / II: H-IEP[Dap]YRLAY-NH2; amide I:2-II:4, I:4-II:2) |  | 912 nM | 31.6 nM | -9.5% | 32
5 | CC[C@H](C)[C@H](N)C(=O)N[C@H]1CCC(=O)NC[C@@H](C(=O)N[C@@H](Cc2ccc(O)cc2)C(=O)N[C@@H](CCCNC(=N)N)C(=O)N[C@@H](CC(C)C)C(=O)N[C@@H](CCCNC(=N)N)C(=O)N[C@@H](Cc2ccc(O)cc2)C(N)=O)NC(=O)[C@@H]2CCCN2C(=O)[C@@H](NC(=O)[C@@H](N)[C@@H](C)CC)CCC(=O)NC[C@@H](C(=O)N[C@@H](Cc2ccc(O)cc2)C(=O)N[C@@H](CCCNC(=N)N)C(=O)N[C@@H](C)C(=O)N[C@@H](CCCNC(=N)N)C(=O)N[C@@H](Cc2ccc(O)cc2)C(N)=O)NC(=O)[C@@H]2CCCN2C1=O (I: H-IEP[Dap]YRARY-NH2 / II: H-IEP[Dap]YRLRY-NH2; amide I:2-II:4, I:4-II:2) | 12.9 nM | 129 nM | 0.275 nM | 48.2% | 427
6 | CC[C@H](C)[C@H](N)C(=O)N[C@H]1CCC(=O)NC[C@@H](C(=O)N[C@@H](Cc2ccc(O)cc2)C(=O)N[C@@H](CCCNC(=N)N)C(=O)N[C@@H](CC(C)C)C(=O)N[C@@H](CCCNC(=N)N)C(=O)N[C@@H](Cc2ccc(O)cc2)C(N)=O)NC(=O)[C@@H]2CCCN2C(=O)[C@@H](NC(=O)[C@@H](N)[C@@H](C)CC)CCC(=O)NC[C@@H](C(=O)N[C@@H](Cc2ccc(O)cc2)C(=O)N[C@@H](CCCNC(=N)N)C(=O)N[C@@H](CC(C)C)C(=O)N[C@@H](C)C(=O)N[C@@H](Cc2ccc(O)cc2)C(N)=O)NC(=O)[C@@H]2CCCN2C1=O (I: H-IEP[Dap]YRLAY-NH2 / II: H-IEP[Dap]YRLRY-NH2; amide I:2-II:4, I:4-II:2) | 5.13 nM | 170 nM | 0.363 nM | 50.2% | 427
7 | CC[C@H](C)[C@H](N)C(=O)N[C@H]1CCC(=O)NC[C@@H](C(=O)N[C@@H](Cc2ccc(O)cc2)C(=O)N[C@@H](CCCNC(=N)N)C(=O)N[C@@H](CC(C)C)C(=O)N[C@@H](CCCNC(=N)N)C(=O)N[C@@H](Cc2ccc(O)cc2)C(N)=O)NC(=O)[C@@H]2CCCN2C(=O)[C@@H](NC(=O)[C@@H](N)[C@@H](C)CC)CCC(=O)NC[C@@H](C(=O)N[C@@H](Cc2ccc(O)cc2)C(=O)N[C@@H](CCCNC(=N)N)C(=O)N[C@@H](CC(C)C)C(=O)N[C@@H](CCCNC(=N)N)C(=O)N[C@@H](C)C(N)=O)NC(=O)[C@@H]2CCCN2C1=O (I: H-IEP[Dap]YRLRA-NH2 / II: H-IEP[Dap]YRLRY-NH2; amide I:2-II:4, I:4-II:2) | 6.76 nM | 174 nM | 0.257 nM | 55.2% | 676
8 | CC[C@H](C)[C@H](N)C(=O)N[C@H]1CCC(=O)NC[C@@H](C(=O)N[C@@H](Cc2ccc(O)cc2)C(=O)N[C@@H](CCCN=C(N)N)C(=O)N[C@@H](CC(C)C)C(=O)N[C@@H](CCCN=C(N)N)C(=O)N[C@@H](Cc2ccc(O)cc2)C(N)=O)NC(=O)[C@@H]2CCCN2C(=O)[C@@H](NC(=O)[C@@H](N)[C@@H](C)CC)CCC(=O)NC[C@@H](C(=O)N[C@@H](Cc2ccc(O)cc2)C(=O)N[C@@H](CCCN=C(N)N)C(=O)N[C@@H](CC(C)C)C(=O)N[C@@H](CCCN=C(N)N)C(=O)N[C@@H](Cc2ccc(O)cc2)C(N)=O)NC(=O)[C@@H]2CCCN2C1=O (I: H-IEP[Dap]YRLRY-NH2 / II: H-IEP[Dap]YRLRY-NH2; amide I:2-II:4, I:4-II:2) | 11.2 to 37.2 nM | 41.7 to 89.1 nM | 0.295 to 1.02 nM | 21.8 to 36.1% | 87 to 141
9 | CC[C@H](C)[C@H](N)C(=O)N[C@H]1CCC(=O)NCCC[C@@H](C(=O)N[C@@H](Cc2ccc(O)cc2)C(=O)N[C@@H](CCCNC(=N)N)C(=O)N[C@@H](CC(C)C)C(=O)N[C@@H](CCCNC(=N)N)C(=O)N[C@@H](Cc2ccc(O)cc2)C(N)=O)NC(=O)[C@@H]2CCCN2C(=O)[C@@H](NC(=O)[C@@H](N)[C@@H](C)CC)CCC(=O)NCCC[C@@H](C(=O)N[C@@H](Cc2ccc(O)cc2)C(=O)N[C@@H](CCCNC(=N)N)C(=O)N[C@@H](CC(C)C)C(=O)N[C@@H](CCCNC(=N)N)C(=O)N[C@@H](Cc2ccc(O)cc2)C(N)=O)NC(=O)[C@@H]2CCCN2C1=O (I: H-IEP[Orn]YRLRY-NH2 / II: H-IEP[Orn]YRLRY-NH2; amide I:2-II:4, I:4-II:2) | 4.27 nM | 63.1 nM | 12.9 nM | 33% | 4.9
